Assay results as given in ChEMBL document CHEMBL1147539, “Synthesis and biological evaluation of novel, selective, nonsteroidal glucocorticoid receptor antagonists” (Bioorg Med Chem Lett, 2004).

Columns and labels:
Glucocorticoid receptor [1] = target: T1, Glucocorticoid receptor (Homo sapiens, UniProt P04150)
T1 sequence (P04150 whole entry): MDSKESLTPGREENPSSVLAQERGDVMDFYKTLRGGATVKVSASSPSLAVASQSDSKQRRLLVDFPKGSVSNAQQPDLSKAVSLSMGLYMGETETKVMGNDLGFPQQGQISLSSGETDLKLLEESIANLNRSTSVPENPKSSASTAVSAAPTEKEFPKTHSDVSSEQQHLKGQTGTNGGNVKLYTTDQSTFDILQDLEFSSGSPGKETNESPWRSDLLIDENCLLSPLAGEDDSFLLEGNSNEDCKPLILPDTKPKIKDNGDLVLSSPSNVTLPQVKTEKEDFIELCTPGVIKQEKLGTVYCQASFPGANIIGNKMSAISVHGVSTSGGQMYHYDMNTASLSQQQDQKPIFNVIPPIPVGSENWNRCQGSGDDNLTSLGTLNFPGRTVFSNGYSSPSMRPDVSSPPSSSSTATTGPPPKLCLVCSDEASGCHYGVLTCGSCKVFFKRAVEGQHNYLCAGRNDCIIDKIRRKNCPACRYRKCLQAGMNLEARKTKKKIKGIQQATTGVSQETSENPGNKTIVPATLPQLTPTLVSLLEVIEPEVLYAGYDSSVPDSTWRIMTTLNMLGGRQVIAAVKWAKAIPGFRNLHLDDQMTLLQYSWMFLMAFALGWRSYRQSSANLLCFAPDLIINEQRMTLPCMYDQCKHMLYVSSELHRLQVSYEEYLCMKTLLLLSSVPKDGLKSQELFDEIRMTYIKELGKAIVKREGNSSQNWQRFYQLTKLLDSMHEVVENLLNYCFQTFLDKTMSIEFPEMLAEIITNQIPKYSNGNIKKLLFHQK

Glucocorticoid receptor [2] = target: T1, Glucocorticoid receptor; experiment: Effect on human Glucocorticoid receptor (GR) in a whole cell assay to measure functional cellular GR-antagonism (GRAF)
Glucocorticoid receptor [3] = target: T1, Glucocorticoid receptor; experiment: Displacement of [3H]dexamethasone from human Glucocorticoid receptor (GR); Value ranges from 1428-1433 nM
Outline: (§1)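 Binding to human GR; IC50 reported as the geometric mean of two experiments (three for some values), each run in duplicate, with the range of the experiments given.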

Glucocorticoid receptor [4] = target: T1, Glucocorticoid receptor; experiment: Displacement of [3H]dexamethasone from human Glucocorticoid receptor (GR); Value ranges from 3-4 nM
Outline: as §1

Glucocorticoid receptor [5] = target: T1, Glucocorticoid receptor; experiment: Displacement of [3H]dexamethasone from human Glucocorticoid receptor (GR); Value ranges from 159-161 nM
Outline: as §1

Glucocorticoid receptor [6] = target: T1, Glucocorticoid receptor; experiment: Displacement of [3H]dexamethasone from human Glucocorticoid receptor (GR)
Glucocorticoid receptor [7] = target: T1, Glucocorticoid receptor; remark: listed apart in the source
Glucocorticoid receptor [8] = target: T1, Glucocorticoid receptor; experiment: Displacement of [3H]dexamethasone from human Glucocorticoid receptor (GR); Value ranges from 1382-1049 nM
Outline: as §1

Glucocorticoid receptor [9] = target: T1, Glucocorticoid receptor; experiment: Displacement of [3H]dexamethasone from human Glucocorticoid receptor (GR); […]
Glucocorticoid receptor [10] = target: T1, Glucocorticoid receptor; remark: listed apart in the source

For `COc1cccc2c1-c1ccc(NS(=O)(=O)c3ccccc3)cc1C(c1ccccc1)O2` (stereo not drawn), the IC50 (Glucocorticoid receptor [1]) was 146 nM and the IC50 (Glucocorticoid receptor [2]) was 137 nM.
`COc1cccc2c1-c1ccc(NS(C)(=O)=O)cc1C(c1ccccn1)O2` (stereo not drawn) showed an IC50 (Glucocorticoid receptor [3]) of 1430 nM.
In the case of `COc1cccc2c1-c1ccc(NS(C)(=O)=O)cc1C(c1ccc(Cl)c(Cl)c1)O2` (stereo not drawn), the IC50 (Glucocorticoid receptor [4]) is reported as 3 nM and the IC50 (Glucocorticoid receptor [2]) is reported as 378 nM.
With `CCC(=O)Nc1ccc2c(c1)C(c1ccccc1)Oc1cccc(OC)c1-2` (stereo not drawn) the IC50 (Glucocorticoid receptor [5]) was 160 nM and the IC50 (Glucocorticoid receptor [2]) was 124 nM.
`CNc1cccc(C2Oc3cccc(OC)c3-c3ccc(NS(C)(=O)=O)cc32)c1` (stereo not drawn) gave an IC50 (Glucocorticoid receptor [6]) of 23 nM and an IC50 (Glucocorticoid receptor [2]) of 180 nM.
`COc1cccc2c1-c1ccc(NS(=O)(=O)c3cccs3)cc1C(c1ccccc1)O2` (stereo not drawn) showed an IC50 (Glucocorticoid receptor [7]) of 18 nM and an IC50 (Glucocorticoid receptor [2]) of 93 nM.
`COC(=O)c1cccc2c1-c1ccc(NS(C)(=O)=O)cc1C(c1ccccc1)O2` (stereo not drawn) gave an IC50 (Glucocorticoid receptor [8]) of 1200 nM.
`CCS(=O)(=O)Nc1ccc2c(c1)C(c1ccccc1)Oc1cccc(OC)c1-2` (stereo not drawn) showed an IC50 (Glucocorticoid receptor [9]) of 62 nM and an IC50 (Glucocorticoid receptor [2]) of 251 nM.
For `COc1cccc2c1-c1ccc(NS(C)(=O)=O)cc1C(c1ccc(Oc3ccccc3)cc1)O2` (stereo not drawn), the IC50 (Glucocorticoid receptor [6]) was 63 nM and the IC50 (Glucocorticoid receptor [2]) was 847 nM.
With `COc1cccc2c1-c1ccc(NC(=O)c3ccccc3)cc1C(c1ccccc1)O2` (stereo not drawn) the IC50 (Glucocorticoid receptor [10]) was 404 nM and the IC50 (Glucocorticoid receptor [2]) was 289 nM.
